Consider 5 compounds from ChEMBL document CHEMBL1142188, “Fitness costs of fluoroquinolone resistance in Streptococcus pneumoniae” (2007).

Values after ≈ are worked out from the molar mass of the structure shown.

Experiment [1] relates to Streptococcus pneumoniae. Kind of experiment: Antimicrobial activity against Streptococcus pneumoniae R6 transformants with parC D83Y and gyrA E85K mutation in presence of reserpine.
Experiment [2] concerns Streptococcus pneumoniae. Kind of experiment: Antimicrobial activity against Streptococcus pneumoniae R6 transformants with parC S79F and gyrA E85K mutation in presence of reserpine.
Experiment [3] concerns Streptococcus pneumoniae. Kind of experiment: Antimicrobial activity against Streptococcus pneumoniae R6 transformants with parC S79F and gyrA S81Y mutation in presence of reserpine.
Experiment [4] deals with Streptococcus pneumoniae. Nature of the experiment: Antimicrobial activity against Streptococcus pneumoniae R6 transformants with parC D83Y and gyrA S81Y mutation. The format is functional. The method, boiled down: (§1)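 MIC by Etest on tryptic soy agar with 5% sheep blood, incubated overnight at 35°C, or by serial dilution in Mueller-Hinton broth with 5% horse blood per CLSI protocols. Each assay was run twice. Strains were R6 or R6 transformed with QRDR alleles from levofloxacin-resistant clinical isolates, with mutations confirmed by PCR sequencing.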

The subject of experiment [5] is Streptococcus pneumoniae. Nature of the experiment: Antimicrobial activity against Streptococcus pneumoniae R6 transformants with parC S79F and gyrA S81F mutation. The format is functional. The method, boiled down:
as §1

For experiment [6], the system named is Streptococcus pneumoniae. Nature of the experiment: Antimicrobial activity against Streptococcus pneumoniae R6 transformants with parE D435N and gyrA S81F mutation. Format: functional. In outline: as §1
Experiment [7] deals with Streptococcus pneumoniae. Kind of experiment: Antimicrobial activity against Streptococcus pneumoniae R6 transformants with parC S79Y and gyrA S81F mutation. The format is functional. The method, boiled down:
as §1

Experiment [8] deals with Streptococcus pneumoniae. Nature of the experiment: Antimicrobial activity against Streptococcus pneumoniae R6 transformants with gyrA S81F mutation. The format is functional. The method, boiled down:
as §1

Experiment [9] has as its system Streptococcus pneumoniae. Nature of the experiment: Antimicrobial activity against Streptococcus pneumoniae R6 transformants with parC S79F mutation in presence of reserpine.
Experiment [10] deals with Streptococcus pneumoniae. Nature of the experiment: Antimicrobial activity against Streptococcus pneumoniae R6 transformants with parE D435N and gyrA E85K mutation. Format: functional. In outline:
as §1

Experiment [11] has as its system Streptococcus pneumoniae. Nature of the experiment: Antimicrobial activity against Streptococcus pneumoniae R6 transformants with parC D83Y and gyrA E85K mutation. Format: functional. The method, boiled down: as §1
In experiment [12] the test system is Streptococcus pneumoniae. Kind of experiment: Antimicrobial activity against Streptococcus pneumoniae R6 transformants with parC D83Y and gyrA S81Y mutation in presence of reserpine.
Experiment [13] concerns Streptococcus pneumoniae. Nature of the experiment: Antimicrobial activity against Streptococcus pneumoniae R6 transformants with parC S79Y and gyrA S81F mutation in presence of reserpine.
For experiment [14], the system named is Streptococcus pneumoniae. Kind of experiment: Antimicrobial activity against Streptococcus pneumoniae R6 transformants with gyrA S81Y mutation. Format: functional. The method, boiled down:
as §1

Experiment [15] deals with Streptococcus pneumoniae. Nature of the experiment: Antimicrobial activity against Streptococcus pneumoniae R6 transformants with parC S79Y mutation in presence of reserpine.
In experiment [16] the test system is Streptococcus pneumoniae. Nature of the experiment: Antimicrobial activity against Streptococcus pneumoniae R6 transformants with parE D435N and gyrA S81F mutation in presence of reserpine.
Experiment [17] deals with Streptococcus pneumoniae. Nature of the experiment: Antimicrobial activity against Streptococcus pneumoniae R6 transformants with parC D83Y mutation. Format: functional. In outline: as §1
Experiment [18] concerns Streptococcus pneumoniae. Nature of the experiment: Antimicrobial activity against Streptococcus pneumoniae R6 transformants with parC S79Y and gyrA E85K mutation in presence of reserpine.
Experiment [19] has as its system Streptococcus pneumoniae. Kind of experiment: Antimicrobial activity against Streptococcus pneumoniae R6 transformants with parC S79Y and gyrA E85K mutation. Format: functional. In outline:
as §1

For experiment [20], the system named is Streptococcus pneumoniae. Nature of the experiment: Antimicrobial activity against Streptococcus pneumoniae R6 transformants with parC S79F and gyrA S81F mutation in presence of reserpine.
Experiment [21] deals with Streptococcus pneumoniae. Kind of experiment: Antimicrobial activity against Streptococcus pneumoniae R6 transformants with parC D83Y and gyrA S81F mutation. The format is functional. In outline:
as §1

For experiment [22], the system named is Streptococcus pneumoniae. Nature of the experiment: Antimicrobial activity against Streptococcus pneumoniae R6 transformants with parC D83Y mutation in presence of reserpine.
Experiment [23] has as its system Streptococcus pneumoniae. Kind of experiment: Antimicrobial activity against Streptococcus pneumoniae R6 transformants with parE D435N and gyrA E85K mutation in presence of reserpine.
Experiment [24] concerns Streptococcus pneumoniae. Nature of the experiment: Antimicrobial activity against Streptococcus pneumoniae R6 transformants with gyrA S81F mutation in presence of reserpine.
Experiment [25] concerns Streptococcus pneumoniae. Nature of the experiment: Antimicrobial activity agaisnt Streptococcus pneumoniae R6 transformants with parC D83Y and gyrA S81F mutation in presence of reserpine.
Experiment [26] has as its system Streptococcus pneumoniae. Kind of experiment: Antimicrobial activity against Streptococcus pneumoniae R6 transformants with gyrA S81Y mutation in presence of reserpine.
Experiment [27] relates to Streptococcus pneumoniae. Nature of the experiment: Antimicrobial activity against Streptococcus pneumoniae R6 transformants with parC S79F and gyrA S81Y mutation. The format is functional. In outline: as §1
Experiment [28] relates to Streptococcus pneumoniae. Kind of experiment: Antimicrobial activity agaisnt Streptococcus pneumoniae R6 transformants with parC S79F and gyrA E85K mutation. Format: functional. In outline: as §1
Experiment [29] relates to Streptococcus pneumoniae. Kind of experiment: Antimicrobial activity against Streptococcus pneumoniae R6 transformants with parE D435N and gyrA S81Y mutation. Format: functional. In outline: as §1
The test system of experiment [30] is Streptococcus pneumoniae. Kind of experiment: Antimicrobial activity against Streptococcus pneumoniae R6 transformants with parE D435N mutation in presence of reserpine.
Experiment [31] relates to Streptococcus pneumoniae. Kind of experiment: Antimicrobial activity against Streptococcus pneumoniae R6 transformants with parE D435N and gyrA S81Y mutation in presence of reserpine.
Experiment [32] relates to Streptococcus pneumoniae. Nature of the experiment: Antimicrobial activity agaisnt Streptococcus pneumoniae R6 transformants with parC S79Y mutation. Format: functional. In outline:
as §1

In experiment [33] the test system is Streptococcus pneumoniae. Kind of experiment: Antimicrobial activity against Streptococcus pneumoniae R6 transformants with parC S79F mutation. Format: functional. The method, boiled down: as §1
The test system of experiment [34] is Streptococcus pneumoniae. Nature of the experiment: Antimicrobial activity against Streptococcus pneumoniae R6. Format: functional. The method, boiled down:
as §1

The test system of experiment [35] is Streptococcus pneumoniae. Nature of the experiment: Antimicrobial activity against Streptococcus pneumoniae R6 transformants with gyrA E85K mutation. The format is functional. In outline: as §1
Experiment [36] relates to Streptococcus pneumoniae. Kind of experiment: Antimicrobial activity against Streptococcus pneumoniae R6 transformants with parE D435N mutation. Format: functional. The method, boiled down:
as §1

Usually MIC stands for the lowest concentration that inhibits growth of the organism. Regarding `O=C(O)c1cn(C2CC2)c2cc(N3CCNCC3)c(F)cc2c1=O` [CIPROFLOXACIN], the MIC in experiment [1] stood at 32 µg/mL; in [2], 32 µg/mL; in experiment [3], 32 µg/mL; in experiment [4], 64 µg/mL (≈ 193 µM); in experiment [5] it was 64 µg/mL (≈ 193 µM); in experiment [6], 32 µg/mL (≈ 96.6 µM). Also, the minimum inhibitory concentration (MIC) in experiment [7] is 64 µg/mL (≈ 193 µM); in [8], 1 µg/mL (≈ 3.02 µM); in experiment [9], 2 µg/mL; in experiment [10], < 4 µg/mL; in experiment [11], 64 µg/mL (≈ 193 µM); in experiment [12] it was 32 µg/mL. The MIC in experiment [13] was 32 µg/mL; in experiment [14] it was 2 µg/mL (≈ 6.04 µM); in [15], 2 µg/mL; in experiment [16], 16 µg/mL; in [17] it was 3 µg/mL (≈ 9.05 µM); in experiment [18] it was 32 µg/mL. Also, the MIC was 64 µg/mL (≈ 193 µM) in experiment [19]; 32 µg/mL in experiment [20]; 32 µg/mL (≈ 96.6 µM) in experiment [21]; 2 µg/mL in [22]; < 4 µg/mL in experiment [23]; 1 µg/mL in [24]. The MIC was determined as 8 µg/mL in experiment [25]; 2 µg/mL in experiment [26]; 64 µg/mL (≈ 193 µM) in experiment [27]; 32 µg/mL (≈ 96.6 µM) in [28]; 64 µg/mL (≈ 193 µM) in experiment [29]; 2 µg/mL in experiment [30]. Also, the minimal inhibitory concentration (MIC) in [31] turned out to be 32 µg/mL.

Turning to `COc1c(N2CCNC(C)C2)c(F)cc2c(=O)c(C(=O)O)cn(C3CC3)c12` (centres undefined) [GATIFLOXACIN], the MIC is ≥ 4 µg/mL in experiment [4]; ≥ 4 µg/mL in experiment [5]; 2 µg/mL (≈ 5.33 µM) in [6]; ≥ 4 µg/mL in experiment [7]; 0.25 µg/mL (≈ 0.666 µM) in experiment [8]; 0.12 µg/mL (≈ 0.32 µM) in experiment [32]. Further, the minimum inhibitory concentration (MIC) in [10] turned out to be 0.25 µg/mL (≈ 0.666 µM); in [33] it was 0.12 µg/mL (≈ 0.32 µM); in experiment [11], 2 µg/mL (≈ 5.33 µM); in experiment [34] it was 0.12 µg/mL (≈ 0.32 µM); in experiment [14] it was 0.25 µg/mL (≈ 0.666 µM); in [17] it was 0.12 µg/mL (≈ 0.32 µM). For the same compound, the MIC in [19] was ≥ 4 µg/mL; in experiment [21] it was 4 µg/mL (≈ 10.7 µM); in experiment [27] it was ≥ 4 µg/mL; in experiment [35], 0.25 µg/mL (≈ 0.666 µM); in [28] it was ≥ 4 µg/mL; in experiment [36], 0.12 µg/mL (≈ 0.32 µM). Also, the MIC in [29] was ≥ 4 µg/mL.

In the case of `CO/N=C1\CN(c2nc3c(cc2F)c(=O)c(C(=O)O)cn3C2CC2)CC1CN` (centres undefined) [GEMIFLOXACIN], the MIC in [4] amounted to 0.25 µg/mL (≈ 0.642 µM); in [5] it was 0.5 µg/mL (≈ 1.28 µM); in experiment [6], 0.25 µg/mL (≈ 0.642 µM); in experiment [7], 1 µg/mL (≈ 2.57 µM); in [8], 0.12 µg/mL (≈ 0.308 µM); in experiment [32], 0.06 µg/mL (≈ 0.154 µM). Further, the MIC is < 0.06 µg/mL in experiment [10]; 0.06 µg/mL (≈ 0.154 µM) in experiment [33]; 0.5 µg/mL (≈ 1.28 µM) in experiment [11]; 0.03 µg/mL (≈ 0.077 µM) in experiment [34]; 0.12 µg/mL (≈ 0.308 µM) in [14]; 0.06 µg/mL (≈ 0.154 µM) in experiment [17]. The MIC in experiment [19] was 1 µg/mL (≈ 2.57 µM); in experiment [21] it was 0.12 µg/mL (≈ 0.308 µM); in experiment [27] it was 0.5 µg/mL (≈ 1.28 µM); in experiment [35], 0.06 µg/mL (≈ 0.154 µM); in experiment [28], 1 µg/mL (≈ 2.57 µM); in [36], 0.06 µg/mL (≈ 0.154 µM). This compound also gave an MIC in experiment [29] of 0.25 µg/mL (≈ 0.642 µM).

Consider `C[C@H]1COc2c(N3CCN(C)CC3)c(F)cc3c(=O)c(C(=O)O)cn1c23.C[C@H]1COc2c(N3CCN(C)CC3)c(F)cc3c(=O)c(C(=O)O)cn1c23.O` [LEVOFLOXACIN], for which the MIC is > 32 µg/mL in [4]; > 32 µg/mL in [5]; > 32 µg/mL in experiment [6]; > 32 µg/mL in experiment [7]; > 32 µg/mL in experiment [11]; 3 µg/mL in [14]. The MIC in [19], in experiment [21], in [27], in [28] and in experiment [29] was > 32 µg/mL in each case.

Regarding `COc1c(N2C[C@@H]3CCCN[C@@H]3C2)c(F)cc2c(=O)c(C(=O)O)cn(C3CC3)c12` [MOXIFLOXACIN], the MIC came out at 4 µg/mL (≈ 9.96 µM) in experiment [4]; 8 µg/mL (≈ 19.9 µM) in [5]; 4 µg/mL (≈ 9.96 µM) in [6]; 8 µg/mL (≈ 19.9 µM) in experiment [7]; 0.5 µg/mL (≈ 1.25 µM) in [8]; 0.5 µg/mL (≈ 1.25 µM) in [10]. For the same compound, the MIC in [11] is 4 µg/mL (≈ 9.96 µM); in experiment [14], > 0.5 µg/mL; in experiment [19], 8 µg/mL (≈ 19.9 µM); in [21], 4 µg/mL (≈ 9.96 µM); in experiment [27], 4 µg/mL (≈ 9.96 µM); in [35], 0.25 µg/mL (≈ 0.623 µM). Further, the minimal inhibitory concentration (MIC) is 8 µg/mL (≈ 19.9 µM) in [28] and 4 µg/mL (≈ 9.96 µM) in experiment [29].
